Only some compounds are listed: those with a hit (about 2.8% of all), similar ones and a draw of the others.
Measles CPE: compounds protecting cells from measles virus cytopathic effect, primary screen, measles RdRp inhibitor project, single point, MLSMR library, absorbance. Measles virus-infected cells, CPE protection. protection (pct of control), % at 4 µM. hit rate 1.5% among 140,000; in the data active means protection mostly above about 24%, no sharp cut-off; inactive means mostly below about 26%
Rad51 HR inh: human RAD51 strand exchange inhibitors, primary screen, biochemical, fluorescence | hit rate 0.085% among 200,000 | inhibition, % at 10 µM | hRad51 DNA strand exchange, fluorescence dequenching | DNA repair protein RAD51 homolog 1 (Homo sapiens), Q06609;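 active means inhibition above 40% at the single screening dose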;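 further: 0% = DMSO control wells and 100% = blanks with heterologous ssDNA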
Target sequence (Q06609 whole entry, looked up): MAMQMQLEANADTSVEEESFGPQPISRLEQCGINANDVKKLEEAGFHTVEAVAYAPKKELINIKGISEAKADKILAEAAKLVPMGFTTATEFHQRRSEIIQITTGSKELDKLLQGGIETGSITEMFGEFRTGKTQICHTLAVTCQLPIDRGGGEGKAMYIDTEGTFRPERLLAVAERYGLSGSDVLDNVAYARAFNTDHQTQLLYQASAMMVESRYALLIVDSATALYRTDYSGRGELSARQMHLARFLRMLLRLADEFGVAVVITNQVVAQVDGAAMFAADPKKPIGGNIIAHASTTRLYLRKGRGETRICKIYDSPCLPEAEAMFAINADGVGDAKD
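Read-out basis: percent inhibition relative to plate controls and blanks / Assay system: human Rad51 nucleoprotein filaments preassembled on unlabelled ssDNA / Timing: filaments 15 min 37 °C, then compound 30 min / Control set: per-plate controls and blanks / Technique: fluorescence dequenching at 485/520 nm / Compound: 10 µM final, single point / Also added: Fluorescein- and BHQ1-tagged 47-mer duplex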
NPY-Y1 antag: NPY-Y1 receptor antagonists, primary screen, cell-based; HEK293-CNG Y1 cells, membrane potential fluorescence; NPY at EC95, then isoproterenol; inhibition, % at 3.6 µM; hit rate 1% among 200,000; AID 1040, 2008;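 active means inhibition above the campaign mean inhibition of all tested compounds plus 3 SD, cut at about 20% in these data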;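 further: 0% = DMSO wells given NPY plus isoproterenol and 100% = isoproterenol alone without NPY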
Target sequence (P25929 whole entry, looked up): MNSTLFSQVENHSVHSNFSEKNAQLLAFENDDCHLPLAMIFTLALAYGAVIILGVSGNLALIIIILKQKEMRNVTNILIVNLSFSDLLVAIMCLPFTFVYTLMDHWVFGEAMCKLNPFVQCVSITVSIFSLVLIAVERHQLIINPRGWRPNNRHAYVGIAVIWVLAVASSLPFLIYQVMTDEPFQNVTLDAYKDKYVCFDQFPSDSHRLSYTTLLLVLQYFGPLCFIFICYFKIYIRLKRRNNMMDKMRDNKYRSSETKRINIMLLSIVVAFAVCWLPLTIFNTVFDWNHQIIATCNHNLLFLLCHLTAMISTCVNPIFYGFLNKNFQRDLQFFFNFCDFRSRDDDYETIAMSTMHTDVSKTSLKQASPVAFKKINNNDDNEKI
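Material: HEK293 Y1/CNG channel cell line; also added: NPY (25 nM), isoproterenol (1 µM), Ro 20-1724 (25 µM); doses: one concentration, 3.6 µM, in 0.4% DMSO; schedule: compound incubation 1 h at room temperature, readout 45 min post-stimulation; technique: membrane potential fluorescence; measure: fluorescence ratio normalized to % inhibition between controls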
NPY Y2 blocker: NPY-Y2 receptor antagonists, primary screen, cell-based; NPY-Y2 expressing cells, antagonist mode; AID 793, 2007; Neuropeptide Y receptor type 2 (Homo sapiens), P49146; inhibition, % at 2.7 µM; hit rate 0.99% among 140,000; in the data active means inhibition above about 17%;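 further: 0% = vehicle with agonist challenge and 100% = reference antagonist with challenge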
NPY1 pot ag: NPY-Y1 receptor potentiators or agonists, primary screen, cell-based; activation, % at 3.6 µM; AID 1304, 2008; hit rate 0.37% among 220,000; NPY-Y1 expressing cells, potentiator/agonist activation; in the data active means activation above about 33%, passing the limit was not always enough;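 further: cells stimulated with NPY at EC10 then isoproterenol at EC100; 0% = low agonist plus stimulus and 100% = saturating agonist plus stimulus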
NPY-Y2 PAM-ag: NPY-Y2 potentiators or agonists, primary screen, cell-based; cells expressing NPY-Y2, potentiator/agonist read-out; Neuropeptide Y receptor type 2 (Homo sapiens), P49146; AID 1359, 2008; activation, % at 3.6 µM; hit rate 0.45% among 220,000; in the data active means activation above about 27%;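 further: cells stimulated with NPY near EC25 plus isoproterenol at EC100; 0% = vehicle plus submaximal agonist and 100% = vehicle plus saturating agonist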
The depositor's hits bear a star.

What do the screens show for `COc1cc(/C=N/NC(=O)CN2CCCCC2)ccc1OCc1ccccc1`?
Measles CPE: 34*; Rad51 HR inh: 4; NPY-Y1 antag: 13; NPY Y2 blocker: 3; NPY1 pot ag: 2; NPY-Y2 PAM-ag: -15

How did Cc1ccc(NC(=O)C(=O)NCCCN2CCOCC2)c(C)c1 do in these assays?
Rad51 HR inh: 7; NPY1 pot ag: -11; NPY-Y2 PAM-ag: -9

What do the screens show for `CCCc1[nH]nc2c1C(c1ccc(OC)c(CSC3=NCCS3)c1)C(C#N)=C(N)O2` (centres undefined)?
Measles CPE: 28*; Rad51 HR inh: -1; NPY-Y1 antag: 0; NPY Y2 blocker: 4; NPY1 pot ag: -26; NPY-Y2 PAM-ag: 8

What do the screens show for `COc1cc(-c2n[nH]c(=S)n2/N=C/c2cccn2C)cc(OC)c1OC`?
Rad51 HR inh: 3; NPY1 pot ag: 5; NPY-Y2 PAM-ag: -8

How did Cc1ccc(N(Cc2ccc(C(=O)NC3CCCCC3)cc2)S(C)(=O)=O)cc1C do in these assays?
Measles CPE: 103*; Rad51 HR inh: -2; NPY-Y1 antag: 0; NPY Y2 blocker: 1; NPY1 pot ag: -23; NPY-Y2 PAM-ag: -15

Results for CCN(CC)C(=O)N1c2ccccc2C=Cc2ccccc21 ?
Measles CPE: 57*; Rad51 HR inh: -2; NPY-Y1 antag: 7; NPY Y2 blocker: 8; NPY1 pot ag: 12; NPY-Y2 PAM-ag: 11

How did O=C(CSc1nnc2ccccn12)NCCc1ccc(Cl)cc1 do in these assays?
Rad51 HR inh: -2; NPY-Y1 antag: 0; NPY1 pot ag: 9; NPY-Y2 PAM-ag: 3

What do the screens show for `CC1CCN(C(=O)c2ccc(-n3cnnn3)cc2)CC1`?
Measles CPE: 40*; Rad51 HR inh: 2; NPY-Y1 antag: 0; NPY Y2 blocker: 1; NPY1 pot ag: 2; NPY-Y2 PAM-ag: 15

How did N#CC(C#N)=C(Nc1ccc(F)cc1)SCc1cccc(Br)c1 do in these assays?
Measles CPE: 9; Rad51 HR inh: 23; NPY-Y1 antag: 20; NPY Y2 blocker: 7; NPY1 pot ag: -25; NPY-Y2 PAM-ag: 7

What do the screens show for `Cc1cc(C)n(-c2nc(SCC(=O)O)c3c4c(sc3n2)COC(C)(C)C4)n1`?
NPY1 pot ag: -7; NPY-Y2 PAM-ag: -2

How did CCCc1nc2ccccc2c(C(=O)OC(C)C(=O)NCc2ccc3c(c2)OCO3)c1CC (centres undefined) do in these assays?
Measles CPE: 6; Rad51 HR inh: 3; NPY-Y1 antag: 25*; NPY Y2 blocker: 19*; NPY1 pot ag: -26; NPY-Y2 PAM-ag: -2

How did Fc1ccc(Oc2ccc3nnc(C(F)(F)F)n3n2)cc1 do in these assays?
Rad51 HR inh: -1; NPY-Y1 antag: -2; NPY1 pot ag: -18; NPY-Y2 PAM-ag: 3

What do the screens show for `COc1ccc(S(=O)(=O)N2CCN(CCO)CC2)cc1-c1nnc2c3ccccc3c(C)nn12`?
Measles CPE: 5; Rad51 HR inh: 1; NPY-Y1 antag: 0; NPY Y2 blocker: 10; NPY1 pot ag: -3; NPY-Y2 PAM-ag: -2

What do the screens show for `CC1(C)Cc2c(cnn2-c2ccccc2)C(=O)/C1=N\NC(=O)c1ccccc1N`?
Measles CPE: 8; Rad51 HR inh: -7; NPY-Y1 antag: 1; NPY Y2 blocker: 1; NPY1 pot ag: 19; NPY-Y2 PAM-ag: 17

Results for Cc1c(CN2CCC(CO)(Cc3cccc(C(F)(F)F)c3)CC2)c2ccccc2n1C ?
NPY-Y1 antag: 11; NPY1 pot ag: 2; NPY-Y2 PAM-ag: -12

What do the screens show for `Cc1ccc(CC(=O)Nc2ccc(F)c([N+](=O)[O-])c2)cc1`?
Measles CPE: 35*; Rad51 HR inh: 9; NPY-Y1 antag: 2; NPY Y2 blocker: 0; NPY1 pot ag: 11; NPY-Y2 PAM-ag: -4

How did c1coc(CSc2ncnc3c2oc2ccccc23)c1 do in these assays?
NPY1 pot ag: -14; NPY-Y2 PAM-ag: -1

Results for Cc1cccc(CC2CC(=O)N(c3nc4ccccc4s3)C2=O)c1 (centres undefined) ?
Rad51 HR inh: 3; NPY-Y1 antag: 12; NPY1 pot ag: -7; NPY-Y2 PAM-ag: -7

What do the screens show for `O=c1nc(/C=C/c2cc([N+](=O)[O-])ccc2Cl)cc(C(F)(F)F)[nH]1`?
Measles CPE: 55*; Rad51 HR inh: -1; NPY-Y1 antag: -6; NPY Y2 blocker: 1; NPY1 pot ag: 2; NPY-Y2 PAM-ag: 17

What do the screens show for `CC(=O)c1c(C)nc2ccc(Br)cc2c1-c1ccccc1`?
Rad51 HR inh: 4; NPY-Y1 antag: 22*; NPY1 pot ag: -13; NPY-Y2 PAM-ag: -11

What do the screens show for `COc1ccc(NC(=O)C(c2cc3c(cc2[N+](=O)[O-])OCO3)N2CCN(C=O)CC2)cc1` (centres undefined)?
Measles CPE: 23*; NPY-Y1 antag: 4; NPY Y2 blocker: -1; NPY1 pot ag: 0; NPY-Y2 PAM-ag: -1

How did CCOC(=O)C1=C(NC(=S)NC(=O)c2ccccc2)c2ccccc2CC1C(C)C (centres undefined) do in these assays?
Measles CPE: 50*; Rad51 HR inh: 3; NPY-Y1 antag: 2; NPY Y2 blocker: 1; NPY1 pot ag: 11; NPY-Y2 PAM-ag: -3

What do the screens show for `CCCCCc1c(O)nc(SCC(=O)O)[nH]c1=O`?
NPY-Y1 antag: 6; NPY Y2 blocker: 3; NPY1 pot ag: -22; NPY-Y2 PAM-ag: 6

Results for Nc1ccc(Cc2nc3c(ccc4ccccc43)[nH]2)cc1 ?
Measles CPE: 58*; Rad51 HR inh: -3; NPY-Y1 antag: -1; NPY Y2 blocker: -2; NPY1 pot ag: 24; NPY-Y2 PAM-ag: 17

What do the screens show for `CCSC1=NCCN1C(=O)c1ccc(S(=O)(=O)N(C)C)cc1`?
Rad51 HR inh: 41*; NPY-Y1 antag: 2; NPY1 pot ag: -22; NPY-Y2 PAM-ag: 2

What do the screens show for `O=C(NNc1nc(-c2ccccc2)c2cc(Br)ccc2n1)c1ccc(S(=O)(=O)N2CCCCC2)cc1`?
Measles CPE: 47*; Rad51 HR inh: -2; NPY-Y1 antag: 1; NPY Y2 blocker: -1; NPY1 pot ag: -14; NPY-Y2 PAM-ag: -1

How did COc1ccc(N2CCN(c3ccc(Cl)nn3)CC2)cc1 do in these assays?
Rad51 HR inh: 14; NPY-Y1 antag: 0; NPY1 pot ag: 9; NPY-Y2 PAM-ag: 12

Assay outcomes as filed in PubChem BioAssay.
